The data set deals with MS2 coat protein. The data set is described as follows: apparent Kd, MS2 coat protein; higher = weaker binding; RNA-MaP array; FMN 200 µM where present. An outline of the steps: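 The apparent Kd is the median of filtered binding-curve fits, one per cluster, to green signal normalised to red-channel RNA signal and control-cluster median Fmax. The clusters were on Illumina sequencing chips, and stalled E. coli RNA polymerase had transcribed the designs on them. Titration used SNAP-549-labelled MS2 coat protein from 0.7 or 1.5 nM, doubling to 3 µM, without and then with constant ligand, in 100 mM Tris-HCl pH 7.5, 80 mM KCl, 4 mM MgCl2, BSA, DTT, yeast tRNA and Tween-20.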

[1] abbreviates: designed as: OFF switch for flavin mononucleotide, no ligand.
The mark [2] stands for this setting: ligand present: flavin mononucleotide, designed as: OFF switch for flavin mononucleotide.
Where [3] appears, read: designed as: ON switch for flavin mononucleotide, no ligand.
The mark [4] stands for this setting: ligand present: flavin mononucleotide, designed as: ON switch for flavin mononucleotide.

Consider “CUCAGACAUGAGGAUCACCCAUGUGAGGAUAUGAUGCGAUCGUCGAAAGACGAUAGCAUCAGAAGGCACAAAUG”, for which the “apparent Kd” value was 78.4 nM under setting [1] and 305 nM under setting [2].

Turning to “GGUGCGUAUGUGAGGAUAUGCUGGUCCUUGGAUCGGCAGAAGGCACAUGAGGAUCACCCAUGUGGUGUCGUUCC”, the “apparent Kd” value was 120 nM under setting [1] and 55.4 nM under setting [2].

For “GCGGUACAUGAGGAUCACCCAUGUCAGGAUAUCCGCUGUUUGUCGUUUGGCGGGCGGUGGAGAAGGGACCUCGC”, the “apparent Kd” value was found to be 90 nM under setting [1] and 93 nM under setting [2].

For “GUGCCUUGGGAGAAGGCAGUAUGCAAAGCAUUCUGAGGAUAUUCAUACCGGAAACGGACAUGAGGAUCACCCAUGUGGCACAAA”, the “apparent Kd” value under setting [3] was 1210 nM and the “apparent Kd” value under setting [4] turned out to be 64.6 nM.

In the case of “UUAAAUCAUGUAGGAUAUGCAUGGCGAAGCUACGCAGAAGGACAUGAGGAUCACCCAUGUUCUGGCUACCGGAUACGGUGGCAA”, the “apparent Kd” value reads like this: under setting [1], 20.6 nM; under setting [2], 83.6 nM.

As to “GUUGUUUCUGAGGAUAUUAUUUUAUUCGAUUGAUAAGAAGGCAGUACAUGAGGAUCACCCAUGUGGGUUGUUUG”, the “apparent Kd” value is 60.6 nM under setting [1] and 122 nM under setting [2].

In the case of “GCACUGGAUGUAGGAUAUCAGGACGAUAAGUCCUGAGAAGGACAUGAGGAUCACCCAUGUGAAAAUUCCAGUGCAAAUAAUAUA”, the “apparent Kd” value reads like this: under setting [1], 13 nM; under setting [2], 19.1 nM.

Consider “UCCUGGCGAGGAUAUACAAUGUUUUUCGCGUUUUGUUUCGAACAUGAGGAUCACCCAUGUAGAAGGUGCUACUG”, for which the “apparent Kd” value under setting [1] was determined as 38.3 nM and the “apparent Kd” value under setting [2] was 41 nM.

On to “UGGUUGUGAGGAUAUCCAAUAUAUGACAUGAGGAUCACCCAUGUUUCCACUCGUACCUCCGGAGAAGGCACUUGGU”, for which the “apparent Kd” value was found to be 33.4 nM under setting [1] and 28.4 nM under setting [2].

For “CAUUAAUUCAUUAUAGUAAUUAUACAGGAUAUGUUACAUGAGGAUCACCCAUGUAUUCAUGGUAUACAGAAGGGUAAUACUAGA”, the “apparent Kd” value runs as follows: under setting [1], 12.6 nM; under setting [2], 13.9 nM.

With “GGAUGCAAGGAGAAGGGCUACUGGUUGAAACCUGCGGCCUCUGGAACAUGAGGAUCACCCAUGUAGCAGGAUAUCCUUACGUGA”, the “apparent Kd” value reads like this: under setting [1], 233 nM; under setting [2], 32.8 nM.

With “GCCGGGUCAGGAUAUGGGCCCGGGCCCGAAAGGGCCCGGGCCCAGAAGGGACAUGAGGAUCACCCAUGUCCGGC”, the “apparent Kd” value came out at 19.5 nM under setting [1] and 16.5 nM under setting [2].

With “AUGUUACAUGAGGAUCACCCAUGUGAGGAUAUGUGUAUCCCUAAAAAAGUGUGGGACCAUAGAAGGCACUUGGA”, the “apparent Kd” value by setting is: under setting [1], 62.9 nM; under setting [2], 98.1 nM.

Turning to “GGCACACAUGAGGAUCACCCAUGUGAGGAUAUGUUAGUUUCGGCCAAAGCCGAAAUUAACAGAAGGCACAUGCC”, the “apparent Kd” value is 14.9 nM under setting [1] and 26.4 nM under setting [2].

Consider “UGGUACUAGGGAGGAUAUGGGAAGAUACAUGAGGAUCACCCAUGUUUAAGAAUGCCGAGAGGCAACUAGAAGGCCCUAGUACCG”, for which the “apparent Kd” value stood at 475 nM under setting [3] and 21.9 nM under setting [4].

Regarding “GGGCCAUAGUAGAAGGGAUAUACGAAAGGUAUAUCAGGAUAUACAUGAGGAUCACCCAUGUUCUAACAGUGAUAGUCCUCCCUA”, the “apparent Kd” value under setting [1] is 22.4 nM and the “apparent Kd” value under setting [2] is 69.8 nM.

As for “UAUAUAUAGUAAGGAUAUGUAUUAGUUUUAUAAACAGAAGGUACUGACAUGAGGAUCACCCAUGUUUUAGUGUGGGCAUGUAGA”, the “apparent Kd” value is, setting by setting: under setting [1], 90 nM; under setting [2], 144 nM.

As to “GACGGGUGGGUAGGAUAUGGCUAUGUCUCAUUGCUAGAAGGACCAGCUGCUACAUGAGGAUCACCCAUGUCGUAGUGCACCCAG”, the “apparent Kd” value amounted to 189 nM under setting [3] and 13.1 nM under setting [4].

Turning to “AACAUGUGAGGAUAUUAGUUGUACGUCAAUAGACGUAUAAGUGAGAAGGCACAUGAGGAUCACCCAUGUUCCUG”, the “apparent Kd” value runs as follows: under setting [1], 43.7 nM; under setting [2], 464 nM.

On to “CACUCAGGCACAUGAGGAUCACCCAUGUCCCGGAAGCCGAGACAGGAUAUGUGCCUCGAAUGUGCACAGAAGGGUCUACUAUAU”, for which the “apparent Kd” value was determined as 226 nM under setting [3] and 180 nM under setting [4].

Consider “GAAGCGCUGGAGAAGGGUGAUCAAGUUAUAAACGUGUACAUGAGGAUCACCCAUGUCAGGGAAUCGCAGGAUAUCCAGCUGAAC”, for which the “apparent Kd” value was 315 nM under setting [3] and 42.9 nM under setting [4].

On to “UGUGUGUGGCAGGAUAUGCAGGUAAUAAGACGGGUAGAAGGGUCUACAUGAGGAUCACCCAUGUGGCCGGUUGG”, for which the “apparent Kd” value turned out to be 16.1 nM under setting [1] and 18.2 nM under setting [2].

Take “UUUACAUGAGGAUCACCCAUGUUUUGAAAGAUUAGUUUUGGUGAGGAUAUACAUGAUAAAGAAUUGUAGAAGGCACUGGGUACA”: the “apparent Kd” value runs as follows: under setting [3], 45.4 nM; under setting [4], 28.6 nM.

Consider “GUUGUUACUGAGGAUAUUAUUUUAUUCGAUUGAUAAGAAGGCAGUACAUGAGGAUCACCCAUGUGGGUAGUUUG”, for which the “apparent Kd” value was determined as 355 nM under setting [1] and 586 nM under setting [2].

For the sequence “UAAUCUCAGAUAGGAUAUAUAGGAUAACUUAAGACCUAACAUGAGGAUCACCCAUGUGAUUAUUCGUAGAAGGAUCAAUGACCC”, the “apparent Kd” value is 189 nM under setting [3] and 200 nM under setting [4].

On to “GUCAGCUCGUGAGGAUAUACAACACUGCUUCGGCAGUGUAUUAAGAUCACAUGAGGAUCACCCAUGUAGAAGGCACGAGAUGAU”, for which the “apparent Kd” value under setting [1] amounted to 14.3 nM and the “apparent Kd” value under setting [2] was 237 nM.

Regarding “UUGGAGUACGUAGGAUAUGUAGGAUAUUCCUACAUGAGGAUCACCCAUGUAUGCAUGGAAGAAGGACAGAAGGACGUGCUCCAU”, the “apparent Kd” value runs as follows: under setting [3], 219 nM; under setting [4], 16 nM.

Take “GUCAGCUCGUGAGGAUAUACAACACUGCUUCGGCAAUGUAUUAAGAUCACAUGAGGAUCACCCAUGUAGAAGGCACGAGCUGAU”: the “apparent Kd” value by setting is: under setting [1], 9.99 nM; under setting [2], 164 nM.

For the sequence “UAUAUAAUUAAGAGCUGGAACUCAACAUGAGGAUCACCCAUGUAGGAUAUCAGCACGAUAAGUGCUGAGAAGGACAUCCAGCUC”, the “apparent Kd” value by setting is: under setting [1], 16.6 nM; under setting [2], 17.8 nM.

In the case of “AGGGAGUGAGGAUAUGCUGCUCGUCACUUGCGUGAUGAGUAGCAGAAGGUACAUGAGGAUCACCCAUGUAAAGA”, the “apparent Kd” value turned out to be 34.5 nM under setting [1] and 22.2 nM under setting [2].

Take “AUCAGCUCGUGAGGAUAUACAUCACUGCUUCGGCAGUGUGGUAAGGUCACAUGAGGAUCACCCAUGUAGAAGGCACGAGCUGAU”: the “apparent Kd” value was 13.1 nM under setting [1] and 279 nM under setting [2].

Consider “UAGCCCGGCCAGAAGGGAGCUAUACAUGAGGAUCACCCAUGUCACUGACUCAGGAUAUGGCGCGCUUGGUAUAAGUAUUCAUGG”, for which the “apparent Kd” value runs as follows: under setting [3], 8.36 nM; under setting [4], 5.46 nM.

As to “GUGUACAGAGGAUAUAUAUGAGCAUGGAAACAUGCAACUUCACAUGAGGAUCACCCAUGUAGAAGGCUGUACAC”, the “apparent Kd” value by setting is: under setting [1], 14.2 nM; under setting [2], 14.3 nM.

On to “AGUUAAUAUCGAGGAUAUGUCUAGACACAUGAGGAUCACCCAUGUAUGUGUAUAGAAGGCGAUAUUAACAGCAUGUUACAUGCG”, for which the “apparent Kd” value under setting [3] stood at 39 nM and the “apparent Kd” value under setting [4] is 16.1 nM.

On to “UUGCAGUGCGGGUAGGAUAUGUAGGGUGGUACAUGAGGAUCACCCAUGUGUCCACCCUUCUUCCGGCAGAAGGGCCUGUCACUGC”, for which the “apparent Kd” value is, setting by setting: under setting [3], 15.2 nM; under setting [4], 13.5 nM.

For the sequence “AAAAAACAUGAGGAUCACCCAUGUCAGGAUAUCCGAAAAAAAAAAAAAAAAAAAAAAAGGAGAAGGGACAAAAA”, the “apparent Kd” value is, setting by setting: under setting [1], 100 nM; under setting [2], 83.8 nM.

For “UGACGUAAAGAGAAGGGCUACUGGUUGAAACCUGCGGCCUCUGGAACAUGAGGAUCACCCAUGUAGCAGGAUAUCUUUGCAUCA”, the “apparent Kd” value stood at 166 nM under setting [1] and 18.1 nM under setting [2].

With “UGAGUGUGAGGAUAUAUGGUAGGGAUGAAGGGAUAGAAUUAGUAGAAGGUACAUGAGGAUCACCCAUGUUAGGA”, the “apparent Kd” value under setting [1] was found to be 24.4 nM and the “apparent Kd” value under setting [2] came to 21.9 nM.

For “AGAAACUACGAGAAGGACAUGUGAAAAGCCGCAAACAUGAGGAUCACCCAUGUAGGAUAUCGUAGUUUCAGGAUCGUGAGAUCA”, the “apparent Kd” value reads like this: under setting [1], 54.6 nM; under setting [2], 442 nM.

As for “CCUAAGGACACAGGAUAUAGCGUGGUGGCUGGGCUCCAACGACAAGCGGCGCUAGAAGGGUGACCACAUGAGGAUCACCCAUGU”, the “apparent Kd” value under setting [3] turned out to be 754 nM and the “apparent Kd” value under setting [4] was 218 nM.

Consider “UCGUACAUUCGAGGAUAUCGGUGAUAUAUAUUACGAGAAGGCGAUUGUUUGUUUUACGCCUUAGACAUGAGGAUCACCCAUGUA”, for which the “apparent Kd” value is, setting by setting: under setting [3], 77.7 nM; under setting [4], 55.2 nM.

For “UUCAGCUUGACAGGAUAUACAUGACUGCGAAAGCAGUCUAUCUUAAUAACAUGAGGAUCACCCAUGUAGAAGGGUCGAGCUGAA”, the “apparent Kd” value under setting [1] stood at 16.2 nM and the “apparent Kd” value under setting [2] was 26.5 nM.

In the case of “ACCUUACAUGAGGAUCACCCAUGUCAGGAUAUCUCGGGCGGCUGGAGACCAGCCGCCCAGAGAAGGGACGAGGA”, the “apparent Kd” value is, setting by setting: under setting [1], 14.4 nM; under setting [2], 15.6 nM.

As for “UGAUAGGACAGAGGAUAUACGUGCUAGAGAUACUAGCAAAGUUUCUUGACAUGAGGAUCACCCAUGUAGAAGGCUGUCCUAUCU”, the “apparent Kd” value is 5.74 nM under setting [1] and 12.3 nM under setting [2].

Take “AUUCAGCGGAACUUGACAUCCCUACAUGAGGAUCACCCAUGUCAGGAUAUAUGCUCUCGAGCUGCAUAGAAGGGACAUAGUGGG”: the “apparent Kd” value reads like this: under setting [1], 48.2 nM; under setting [2], 67 nM.

For the sequence “UUAAAUCAUGUAGGAUAUGCAUGGCGAAGCUACGCAGAAGGACAUGAGGAUCACCCAUGUUAUAGCUAGGCAGUUCCCUGGCAA”, the “apparent Kd” value is, setting by setting: under setting [1], 70.2 nM; under setting [2], 214 nM.

As to “CUGAAGUCAGGAUAUUGUUAAUUUAGUUGUUUGUAUUAGUUCGAGAAGGGACAUGAGGAUCACCCAUGUAAGUC”, the “apparent Kd” value under setting [1] is 32 nM and the “apparent Kd” value under setting [2] was 27.1 nM.

For the sequence “UAGAAGUCAGGAUAUGCAUGGCGGGACUUGCGUCGUGGCGUGCAGAAGGGACAUGAGGAUCACCCAUGUAAAGA”, the “apparent Kd” value worked out at 56.1 nM under setting [1] and 53.4 nM under setting [2].

For the origin of these results see the EternaBench riboswitch data.
